ChEMBL document CHEMBL1629660, “Pharmacodynamics of tigecycline against phenotypically diverse Staphylococcus aureus isolates in a murine thigh model” (Antimicrob Agents Chemother, 2009)

What was measured:
[1] = AUC (0 to 24 hrs) in neutropenic ICR mouse infected with Staphylococcus aureus ATCC 29213 at 50 mg/kg, sc by HPLC; type: ADME, organism-based; design: time < 24 hr, dose 50 mg/kg, route subcutaneous; conditions: plasma
In short: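 Neutropenic female ICR mice (cyclophosphamide 150 and 100 mg/kg ip, 4 days and 1 day before inoculation), both thighs inoculated im with ~10^7 CFU/ml of ATCC 29213. Single sc doses of 50, 25, 12.5 or 6.25 mg/kg. Cardiac blood taken from groups of six at 8–12 times over 0.5–24 h. Serum measured by HPLC (linear 0.05–5 µg/ml). Two-compartment fit by nonlinear least squares; AUC by trapezoidal rule.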

[2] = system: Staphylococcus aureus; experiment: Antimicrobial activity against community acquired methicillin-resistant Staphylococcus aureus isolate 156 infected in neutropenic ICR mouse assessed as change in bacterial load at 12.5 […] after 24 hrs; type: functional
In short: (§1)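 Female ICR mice (~25 g) made neutropenic with cyclophosphamide 150 and 100 mg/kg ip, 4 and 1 days before infection. Each thigh inoculated im with 0.1 ml of ~10^7 CFU/ml from an overnight subculture. Tigecycline sc (0.2 ml) given 2 h later as single or multiple doses of 1.56–50 mg/kg, 1.56–400 mg/kg/day, 3 mice/group. Saline-injected controls. Thighs harvested at 24 h, homogenized in saline, plated on blood agar; log10 CFU change vs 0-h controls.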

[3] = fAUC/MIC in community acquired methicillin-resistant Staphylococcus aureus isolate 144-infected neutropenic ICR mouse at stasis dose; type: functional
In short: (§2)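 Single-dose serum PK in infected neutropenic mice (sc 6.25–50 mg/kg; HPLC; two-compartment fit; AUC by trapezoidal rule; lower doses simulated). Free fraction from ultrafiltration of spiked mouse serum, in triplicate. Free exposures divided by modal MIC and plotted against 24-h log10 CFU change with a sigmoidal Emax model; EI50, EI80 and stasis values read from the fitted curves.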

[4] = r2 for fAUC/MIC in community acquired methicillin-resistant Staphylococcus aureus isolate 156-infected neutropenic ICR mouse
[5] = fAUC/MIC in community acquired methicillin-resistant Staphylococcus aureus isolate 156-infected neutropenic ICR mouse at 50% effective exposure index; type: functional; in short: as §2
[6] = system: Acinetobacter baumannii; experiment: Antimicrobial activity against carbapenem-intermediate,-resistant Acinetobacter baumannii assessed as decrease in bacterial count at 0.8 times of MIC after 48 hrs by time kill analysis; type: functional
[7] = system: Staphylococcus aureus; experiment: Antimicrobial activity against hospital-acquired methicillin-resistant Staphylococcus aureus isolate 56 infected in neutropenic ICR mouse assessed as decrease in bacterial density at 1.56 to 400 mg/kg, sc after 24 hrs; type: functional; conditions: dose mg/kg 1.56-400; route subcutaneous; in short: as §1
[8] = system: Staphylococcus aureus; experiment: Antimicrobial activity against community acquired methicillin-resistant Staphylococcus aureus isolate 156 infected in neutropenic ICR mouse assessed as change in bacterial load at 3.13 […] after 24 hrs; type: functional; in short: as §1
[9] = r2 for fAUC/MIC in community acquired methicillin-resistant Staphylococcus aureus isolate 147-infected neutropenic ICR mouse
[10] = fAUC/MIC in community acquired methicillin-resistant Staphylococcus aureus isolate 147-infected neutropenic ICR mouse at stasis dose; type: functional; in short: as §2
[11] = Plasma protein binding in human; type: ADME, cell-free; conditions: read-out: PPB (converted)
[12] = system: Staphylococcus aureus; experiment: Antimicrobial activity against community acquired methicillin-resistant Staphylococcus aureus isolate 156 infected in neutropenic ICR mouse assessed as change in bacterial load at 6.25 […] after 24 hrs; type: functional; in short: as §1
[13] = Protein binding in methicillin-sensitive Staphylococcus aureus ATCC 29213-infected neutropenic ICR mouse serum at 6.25 mg/kg, sc by HPLC; type: ADME, organism-based; design: dose 6.25 mg/kg, route subcutaneous; conditions: read-out: PB (converted)
[14] = system: Staphylococcus aureus; experiment: Antimicrobial activity against hospital-acquired methicillin-resistant Staphylococcus aureus isolate 56 infected in neutropenic ICR mouse assessed as change in bacterial load after 24 hrs; type: functional; in short: as §1
[15] = system: Acinetobacter baumannii; experiment: Antimicrobial activity against carbapenem-intermediate,-resistant Acinetobacter baumannii assessed as decrease in bacterial count at 0.6 times of MIC after 24 hrs by time kill analysis; type: functional
[16] = fAUC/MIC in methicillin-sensitive Staphylococcus aureus ATCC 25923-infected neutropenic ICR mouse at 50% effective exposure index; type: functional
[17] = fAUC/MIC in hospital-acquired methicillin-resistant Staphylococcus aureus isolate 152-infected neutropenic ICR mouse at 80% effective exposure index; type: functional; in short: as §2
[18] = fAUC/MIC in hospital-acquired methicillin-resistant Staphylococcus aureus isolate 56-infected neutropenic ICR mouse at 80% effective exposure index; type: functional; in short: as §2
[19] = system: Staphylococcus aureus; experiment: Antimicrobial activity against community acquired methicillin-resistant Staphylococcus aureus isolate 156 infected in immunocompetent ICR mouse assessed as reduction in bacterial load at 1.56 […] after 24 hrs; type: functional
In short: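 Non-neutropenic ICR mice (no cyclophosphamide). Each thigh inoculated im with 0.1 ml of ~10^8 CFU/ml. Tigecycline given sc once daily at 1.56, 3.13, 6.25 or 12.5 mg/kg starting 2 h post-infection, 3 mice/group. Thighs harvested at 24 h, homogenized, plated on blood agar; log10 CFU change vs 0-h controls.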

[20] = system: Staphylococcus aureus; experiment: Antimicrobial activity against community-acquired methicillin-resistant Staphylococcus aureus isolate 156 infected in neutropenic ICR mouse assessed as decrease in bacterial density at 1.56 to 400 mg/kg, sc after 24 hrs; type: functional; conditions: dose mg/kg 1.56-400; route subcutaneous; in short: as §1
[21] = system: Staphylococcus aureus; experiment: Antimicrobial activity against methicillin-sensitive Staphylococcus aureus ATCC 29213 infected in neutropenic ICR mouse assessed as change in bacterial load after 24 hrs; type: functional
In short: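 Neutropenic ICR mice had both thighs inoculated with ~10^7 CFU/ml; dosing began 2 h later. Groups of three received 1.56–400 mg/kg/day sc as single or divided doses, with saline-dosed controls. Thighs were homogenized and plated on blood agar at 24 h. Read-out was the log10 CFU/ml change relative to 0-h controls.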

[22] = r2 for fT>MIC in community acquired methicillin-resistant Staphylococcus aureus isolate 144-infected neutropenic ICR mouse
[23] = r2 for fCmax/MIC in methicillin-sensitive Staphylococcus aureus ATCC 29213-infected neutropenic ICR mouse
[24] = Protein binding in methicillin-sensitive Staphylococcus aureus ATCC 29213-infected neutropenic ICR mouse serum at 12.5 mg/kg, sc by HPLC; type: ADME, organism-based; design: dose 12.5 mg/kg, route subcutaneous; conditions: read-out: PB (converted)
[25] = Protein binding in methicillin-sensitive Staphylococcus aureus ATCC 29213-infected neutropenic ICR mouse serum at 6 µg/ml by HPLC; conditions: read-out: PB (converted)
[26] = fAUC/MIC in hospital-acquired methicillin-resistant Staphylococcus aureus isolate 56-infected neutropenic ICR mouse at stasis dose; type: functional; in short: as §2
[27] = r2 for fCmax/MIC in community acquired methicillin-resistant Staphylococcus aureus isolate 156-infected neutropenic ICR mouse
[28] = system: Acinetobacter baumannii; experiment: Antimicrobial activity against carbapenem-intermediate,-resistant Acinetobacter baumannii assessed as decrease in bacterial count at 0.7 times of MIC after 24 hrs by time kill analysis; type: functional

SMILES: CN(C)c1cc(NC(=O)CNC(C)(C)C)c(O)c2c1C[C@H]1C[C@H]3[C@H](N(C)C)C(O)=C(C(N)=O)C(=O)[C@@]3(O)C(O)=C1C2=O [TIGECYCLINE]
- AUC(0-t) at 24 h [1]: 49200 ng·h/mL
- log10CFU/ml [2]: -1.1
- fAUC/MIC [3]: 2.6
- r2 [4]: 0.97
- fAUC/MIC [5]: 5.1
- log10cfu [6]: 3.5
- CFU [7]: 1.5
- log10CFU/ml [8]: 0.5
- r2 [9]: 0.966
- fAUC/MIC [10]: 1.7
- fraction unbound [11]: 0.29
- log10CFU/ml [12]: 0.1
- fraction unbound [13]: 0.188
- log10CFU/ml [14]: 2
- log10cfu [15]: 1.5
- fAUC/MIC [16]: 5
- fAUC/MIC [17]: 2.8
- fAUC/MIC [18]: 4.2
- log10cfu [19]: 1.6
- CFU [20]: 1.5
- log10CFU/ml [21]: 2.3
- r2 [22]: 0.552%
- r2 [23]: 0.974
- fraction unbound [24]: 0.121
- fraction unbound [25]: 0.069
- fAUC/MIC [26]: 2.5
- r2 [27]: 0.88
- log10cfu [28]: 2
